# Laboratory results: ChEMBL document CHEMBL4330057, “Second generation of diazachrysenes: Protection of Ebola virus infected mice and mechanism of action” (Eur J Med Chem, 2019)
# Activity calls are given as the source filed them. No cut-off for these calls is given here.
# What was measured:
# Ebolavirus = test: Antiviral activity against Ebolavirus; assay type: functional, organism-based; conditions: Orthoebolavirus
# [1] = Hepatotoxicity in 6 hrs post fertilized transgenic l-fabp:EGFP zebrafish embryo assessed as change in liver area index up to 40 uM up to 120 hrs post fertilization by fluorescence assay; assay type: toxicity, Danio rerio; conditions: in vivo
# Summary of the method: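 Tg(l-fabp:EGFP) zebrafish embryos exposed from 6 hpf. At 120 hpf, liver area index (liver area/lateral body area) and liver fluorescence assessed by in vivo imaging.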
# [2] = Drug uptake in C57Bl/6 mouse serum at 10 mg/kg/day, ip qd for 7 days measured on day 5 at 15 to 180 mins post dose by UHPLC/MS analysis; assay type: ADME, organism-based; conditions: in vivo, read-out: Drug uptake
# [3] = Half life in mouse liver microsomes; assay type: ADME, Microsome
# Summary of the method: (§1)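 Substrate depletion with mouse or human liver microsomes, 1 h at 37 °C. Clearance (μL/min/mg) and half-life derived.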
# [4] = Half life in human liver microsomes; assay type: ADME, Microsome; summary of the method: as §1
# [5] = Apparent permeability from apical to basolateral side in MDCK cells; assay type: ADME, cell-based, Canis lupus familiaris; conditions: dog
# Summary of the method: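 Apparent permeability measured in MDCK cell monolayers, apical→basolateral and basolateral→apical directions, three biological replicates.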
# [6] = Drug uptake in C57Bl/6 mouse serum at 20 mg/kg/day, ip qd for 7 days measured at 24 hrs post last dose by UHPLC/MS analysis; assay type: ADME, organism-based; conditions: read-out: Drug uptake
# Summary of the method: (§2)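 Serum from two mice dosed 20 mg/kg/day i.p. taken 24 h after the last dose. Compound quantified by UHPLC/MS and screened for M+2, M+16, M-2 and M+32 products or combinations.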
# [7] = Drug metabolism in C57Bl/6 mouse assessed as reduction metabolite formation at 20 mg/kg/day, ip qd for 7 days measured at 24 hrs post last dose by UHPLC/MS analysis; assay type: ADME, organism-based; conditions: in vivo; summary of the method: as §2
# [8] = Drug metabolism in C57Bl/6 mouse assessed as oxygenation metabolite formation at 20 mg/kg/day, ip qd for 7 days measured at 24 hrs post last dose by UHPLC/MS analysis; assay type: ADME, organism-based; conditions: in vivo; summary of the method: as §2
# [9] = Drug metabolism in C57Bl/6 mouse assessed as dehydrogenation metabolite formation at 20 mg/kg/day, ip qd for 7 days measured at 24 hrs post last dose by UHPLC/MS analysis; assay type: ADME, organism-based; conditions: in vivo; summary of the method: as §2
# [10] = Myelotoxicity in 6 hrs post fertilized transgenic mpx:GFP zebrafish embryo assessed as reduction in neutrophil occurrence up to 40 uM measured at 72 hrs hrs post fertilization by fluorescence assay; design: species or system Danio rerio
# Summary of the method: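 Tg(mpx:GFP) zebrafish embryos with GFP-labelled neutrophils were treated with compound. At 72 hpf, neutrophil fluorescence of the whole embryo and neutrophil occurrence were assessed.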
# [11] = Acute toxicity in C57Bl/6 mouse assessed as effect on behavior at 20 mg/kg/day, ip qd for 7 days measured twice daily for 28 days; assay type: organism-based; conditions: in vivo, 672 h
# Summary of the method: (§3)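 Six healthy mice received 20 mg/kg i.p. once daily for seven doses. Behaviour and appearance observed twice daily for 28 days after the last dose.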
# [12] = Acute toxicity in C57Bl/6 mouse assessed as effect on appearance at 20 mg/kg/day, ip qd for 7 days measured twice daily for 28 days; assay type: organism-based; conditions: in vivo, 672 h; summary of the method: as §3
# Zaire ebolavirus [13] = test: Antiviral activity against Ebolavirus Mayinga infected in ip dosed Balb/c mouse assessed as protection against viral infection administered 2 hrs prior to viral infection daily for 6 days and measured for 14 days; assay type: functional, organism-based; conditions: 1976
# Zaire ebolavirus [14] = test: Antiviral activity against Ebolavirus Mayinga infected in Balb/c mouse assessed as protection against viral infection by measuring host survival at 10 mg/kg, ip administered 2 hrs prior to viral infection daily for 6 days and measured for 14 days relative to control; assay type: functional, 1976
# Zaire ebolavirus [15] = test: Antiviral activity against Ebolavirus Mayinga infected in Balb/c mouse assessed as protection against viral infection at 1 to 5 mg/kg, ip administered 2 hrs prior to viral infection daily for 6 days and measured for 14 days relative to control; assay type: functional, 1976
# [16] = system: Vesicular stomatitis virus; test: Antiviral activity against VSV expressing GFP infected in human HeLa cells assessed as inhibition of viral infection at 2 uM pre-incubated for 2 hrs followed by viral infection and measured after 6 hrs by cell mask deep red staining based assay; assay type: functional, organism-based
# Summary of the method: (§4)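 HeLa cells pretreated 2 h with compound, then infected with rVSV-EBOV-GP-GFP (8 h) or VSV-GFP (6 h), and stained with Cell Mask Deep Red. Relative inhibition = 1 minus (% GFP-expressing cells normalised to mock). Mean ± SD of three replicates, representative of three independent experiments.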
# Zaire ebolavirus [17] = test: Antiviral activity against VSV pseudotyped Ebolavirus Mayinga expressing GFP infected in human HeLa cells assessed as inhibition of viral infection up to 50 uM pre-incubated for 2 hrs followed by viral infection and measured after 8 hrs by high content imaging analysis; assay type: functional, organism-based; conditions: 1976; summary of the method: as §4
# [18] = system: Vesicular stomatitis virus; test: Antiviral activity against VSV expressing GFP infected in human HeLa cells assessed as inhibition of viral infection at 50 uM pre-incubated for 2 hrs followed by viral infection and measured after 6 hrs by cell mask deep red staining based assay; assay type: functional, organism-based; summary of the method: as §4
# [19] = system: Vesicular stomatitis virus; test: Antiviral activity against VSV expressing GFP infected in human HeLa cells assessed as inhibition of viral infection at 0.1 uM pre-incubated for 2 hrs followed by viral infection and measured after 6 hrs by cell mask deep red staining based assay; assay type: functional, organism-based; summary of the method: as §4
# HeLa [20] = test: Induction of lysosome suppression in human HeLa cells assessed as vesicular compartment expansion pretreated for 2 hrs by uranyl acetate staining based transmission electron microscopic method; assay type: functional, subcellular
# Summary of the method: (§5)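 HeLa cells mock-treated or treated 2 h with compound, then left uninfected or infected with rVSV-EBOV-GP-GFP for 2 h or 6 h. Processed for transmission electron microscopy to examine vesicular compartments.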
# HeLa [21] = test: Induction of lysosome suppression in human HeLa cells assessed as vesicular compartment expansion pretreated for 2 hrs followed by VSV pseudotyped EBOV-GP-GFP infection for 2 to 6 hrs by uranyl acetate staining based transmission electron microscopic method; assay type: functional, subcellular; summary of the method: as §5
structure (smiles),measurement,setting,value
Cl.Cl.Cl.Cl.c1cc(NCCN2CCOCC2)c2ccc3c(ccc4c(NCCN5CCOCC5)ccnc43)c2n1,EC50,Ebolavirus,700 nM
same,Activity,[1],Non-Toxic
same,concentration,[2],460 to 1030 nM
Cl.Cl.Cl.Cl.c1cc(NCCCCN2CCOCC2)c2ccc3c(ccc4c(NCCN5CCOCC5)ccnc43)c2n1,half-life,[3],62.1 min
same,half-life,[4],42.1 min
same,Papp A→B,[5],39.3 to 67.2 ×10⁻⁶ cm/s
same,concentration at 24 h,[6],350 to 1200 nM
same,Drug metabolism,[7],Metabolite_Notdetected
same,Drug metabolism,[8],Metabolite_Notdetected
same,Drug metabolism,[9],Metabolite_Notdetected
same,Activity,[10],Non-Toxic
same,Activity,[11],Non-Toxic
same,Activity,[12],Non-Toxic
same,Activity,Zaire ebolavirus [13],Dose-dependent effect
same,Activity,Zaire ebolavirus [14],100%
same,Activity,Zaire ebolavirus [15],50%
same,Activity,[16],inactive
same,Activity,Zaire ebolavirus [17],Active
same,Activity,[18],Active
same,Activity,[19],inactive
same,Activity,HeLa [20],Active
same,Activity,HeLa [21],Active
